Screening data as filed in PubChem.
TRPC4 block – inhibitors of mouse TRPC4 channel, primary screen, Fluo4 calcium, HEK293 TRPC4beta/mu-opioid cells | 0.39% of 300,000 active | DAMGO-evoked Fluo4 calcium flux; stronger effect = lower value | B-score at 10 µM | AID 2247, 2010;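 active = B-score over 3 SD under the library average, no early fluorescence shift, positive overall ratio signal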
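Assay system: HEK293 cells with stable TRPC4beta plus mu-opioid receptor expression; Probe or stimulus: DAMGO in two steps, submaximal then maximal; Dosing: single-point compound dosing; Measured by: Fluo4 calcium-dye fluorescence, kinetic read; Read-out basis: B score from integrated Fluo4 fluorescence ratio.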
TRPC4 agonist – activators of mouse TRPC4 channel, primary screen, Fluo4 calcium, HEK293 TRPC4beta/mu-opioid cells; Short transient receptor potential channel 4 (Mus musculus), Q9QUQ5; Fluo4 calcium fluorescence; stronger effect = higher value; B-score at 10 µM; 0.49% of 310,000 active; AID 2237, 2010;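 active = B-score above 5 SD of library B-scores, and initial fluorescence ratio not above library mean plus 5 SD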;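 also: positive B-score marks a calcium rise read as TRPC4 activation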
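Assay system: HEK293 cells stably co-expressing mouse TRPC4beta and mu-opioid receptor / Timing: Fluo4 dye loading 45 min at room temperature, 110 s recording / Signal: Fluo4 calcium-sensitive dye fluorescence, kinetic, 1 Hz baseline / Read-out: integrated baseline-normalised fluorescence ratio, converted to per-well B score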
TRPC6 activator – mouse TRPC6 channel activators, primary screen, cell-based, HEK293, membrane potential dye; 0.13% of 310,000 active; Short transient receptor potential channel 6 (Mus musculus), Q61143; HEK293-TRPC6 membrane potential dye fluorescence; stronger effect = higher value; B-score at 10 µM;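 active = B-score of the integrated fluorescence ratio above library mean plus 3 SD, and starting fluorescence ratio within library mean plus 5 SD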;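 also: higher score means more depolarization so channel activation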
Target sequence (Q61143 whole entry, looked up): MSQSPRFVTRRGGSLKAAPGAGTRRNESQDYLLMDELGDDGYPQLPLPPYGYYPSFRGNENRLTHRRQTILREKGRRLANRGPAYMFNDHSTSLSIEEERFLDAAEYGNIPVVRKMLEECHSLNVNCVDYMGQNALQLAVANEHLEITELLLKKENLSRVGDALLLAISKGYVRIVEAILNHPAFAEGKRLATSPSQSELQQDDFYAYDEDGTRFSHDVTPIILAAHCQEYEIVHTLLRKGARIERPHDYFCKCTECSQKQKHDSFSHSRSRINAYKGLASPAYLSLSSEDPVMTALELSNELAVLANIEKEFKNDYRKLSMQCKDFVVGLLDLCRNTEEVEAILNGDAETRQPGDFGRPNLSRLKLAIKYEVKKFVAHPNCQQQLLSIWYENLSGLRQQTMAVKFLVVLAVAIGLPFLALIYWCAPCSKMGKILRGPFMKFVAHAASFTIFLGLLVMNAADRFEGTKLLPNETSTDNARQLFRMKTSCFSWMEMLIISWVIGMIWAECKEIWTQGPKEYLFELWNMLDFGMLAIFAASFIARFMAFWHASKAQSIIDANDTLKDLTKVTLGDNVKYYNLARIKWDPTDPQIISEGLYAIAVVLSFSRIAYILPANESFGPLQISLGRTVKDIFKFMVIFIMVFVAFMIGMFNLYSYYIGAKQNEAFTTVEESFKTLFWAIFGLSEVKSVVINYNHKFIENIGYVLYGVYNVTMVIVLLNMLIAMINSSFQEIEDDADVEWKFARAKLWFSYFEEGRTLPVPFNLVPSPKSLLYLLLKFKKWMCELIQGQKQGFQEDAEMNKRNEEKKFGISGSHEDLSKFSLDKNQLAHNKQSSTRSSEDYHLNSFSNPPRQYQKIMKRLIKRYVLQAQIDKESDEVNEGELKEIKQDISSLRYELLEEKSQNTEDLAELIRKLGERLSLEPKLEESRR
TRPC4 PAM – positive allosteric modulators of TRPC4, primary screen, cell-based, mouse TRPC4beta, HEK293 mu-opioid, Fluo-4 calcium; AID 2227, 2009; DAMGO EC20, Fluo-4 Ca2+ flux; stronger effect = higher value; B-score at 10 µM; 0.42% of 310,000 active; Short transient receptor potential channel 4 (Mus musculus), Q9QUQ5;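 active = B-score of calcium response area above 5 SD of library B-scores, with initial fluorescence ratio within 5 SD of library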
TRPC6 inh – mouse TRPC6 channel inhibitors, primary screen, cell-based, HEK293, membrane potential dye | 1.1% of 310,000 active | Short transient receptor potential channel 6 (Mus musculus), Q61143 | ACh-evoked depolarization; stronger effect = lower value | B-score at 10 µM;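 active = B-score under library mean minus 3 SD, initial fluorescence not abnormally high, positive integrated signal ratio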;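 also: B-score derived from integrated fluorescence ratio over the kinetic read; more negative B-score means stronger inhibition of depolarization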
HEK293 TRPC6 ctr – parental HEK293 membrane potential modulation, confirmation, counter-screen for TRPC6 modulator project, cell-based; 51% of 2,400 active; membrane potential dye fluorescence; membrane potential signal change, % at 10 µM; shares compounds with TRPC6 inh; AID 488924, 2010;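 active = membrane potential signal moves up or down beyond 5 SD from buffer-only wells, on both duplicate plates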
HEK293 MPD ctr 2 – second check of TRPC6 modulator effects in parental HEK293 cells. membrane potential dye fluorescence; after compound, maximal acetylcholine stimulation. shares compounds with TRPC6 inh. 14% of 2,400 active. inhibition, % at 10 µM. AID 488926;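 active = membrane potential signal drops by more than 5 SD from the mean control signal, in both duplicate plates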
TRPC4 ctr mod – TRPC4 modulation by TRPC6 hit compounds, confirmation, selectivity assay for TRPC6 modulator project, cell-based, HEK293 TRPC4/mu-opioid, membrane potential dye, mouse; shares compounds with TRPC6 inh; membrane potential fluorescence; percent change from control (negative = decrease, positive = increase), % at 10 µM; 69% of 2,400 active;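 active = membrane potential signal moved up or down beyond 5 SD of buffer control wells, in both duplicate plates, actives on both sides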
TRPC4 ctr inh 2 – second selectivity test of TRPC6 modulators against mouse TRPC4 | HEK293 TRPC4/mu-opioid, membrane potential dye fluorescence; stimulated with maximal-effect DAMGO | inhibition, % at 10 µM | shares compounds with TRPC6 inh | 55% of 2,400 active | AID 488928;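 active = drop in membrane potential signal beyond 5 SD of the control wells in both duplicate plates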;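 also: TRPC4 counter screen for TRPC6 hits run under conditions tuned for TRPC6 not TRPC4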
TRPC6 block conf – mouse TRPC6 channel inhibitors, confirmation, HEK293 cells, membrane potential dye, duplicate; shares compounds with TRPC6 inh; 43% of 3,300 active; inhibition, % at 10 µM; ACh-evoked depolarization; AID 488960, 2010;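 active = fluorescence ratio falls more than 5 SD below the full-stimulation control mean, in both duplicate runs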;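 also: integrated fluorescence ratio of peak minus minimum over baseline after agonist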
TRPC6 act confirm – mouse TRPC6 channel activators, confirmation, HEK293 cells, membrane potential dye, duplicate | 11% of 2,800 active | HEK293-TRPC6 membrane potential dye fluorescence, FDSS | activation, % at 10 µM | shares compounds with TRPC6 inh;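 active = ratio signal rise beyond 5 SD above unstimulated control wells' mean, seen in both duplicate runs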
Of the large screens only hits and unclear results are named; the others gave an inactive call (follow-up assays come after a bar, where shown). Hits are enriched below; roughly 2.3% of the tested compounds scored in any of these assays.

CN(C)C=Nc1c(Br)cc(Br)c2nonc12	TRPC6 activator 25 | HEK293 TRPC6 ctr 984% | HEK293 MPD ctr 2 inactive | TRPC4 ctr mod 136% | TRPC4 ctr inh 2 inactive | TRPC6 block conf inactive | TRPC6 act confirm 190%
COc1ccc(NC2CCCN(C(=O)CCN3CCCC3=O)C2)cc1 (stereo unspecified)	none
COc1ccc([N+](=O)[O-])cc1Nc1c2ccccc2nc2ccccc12	none
Cc1cc(CN2CCCC(CO)(Cc3cccc(Cl)c3)C2)n[nH]1 (stereo unspecified)	none
O=C(CCCN1C(=O)/C(=C/c2ccccc2Cl)SC1=S)N1CCOCC1	none
COc1ccc([N+](=O)[O-])cc1N(CC(O)CN(CC(C)C)CC(C)C)S(=O)(=O)c1ccccc1 (stereo unspecified)	none
Cc1ccc(N=CC2=C(O)CC(C)(C)CC2=O)nc1	none
Cc1ccc(CN2CCNC(=O)C2CC(=O)NC2CCCCCC2)o1 (stereo unspecified)	none
Nc1cc2ccncc2c2ccccc12	TRPC6 inh -11 | HEK293 TRPC6 ctr -380.0% | HEK293 MPD ctr 2 77.5% | TRPC4 ctr mod -71.5% | TRPC4 ctr inh 2 85.5% | TRPC6 block conf 74.0% | TRPC6 act confirm inactive
Nc1ccc(N=Nc2ccccc2O)c(N)c1	TRPC6 inh -6.54 | HEK293 TRPC6 ctr -174.0% | HEK293 MPD ctr 2 inactive | TRPC4 ctr mod 27.5% | TRPC4 ctr inh 2 98.5% | TRPC6 block conf inactive | TRPC6 act confirm inactive
O=C(CC1C(=O)NCCN1Cc1cccc(Oc2ccccc2)c1)NCCc1cscn1 (stereo unspecified)	none
CC1CCCN(C(=O)COc2ccc(-c3ccccc3)cc2)C1 (stereo unspecified)	TRPC6 inh -5.96 | HEK293 TRPC6 ctr inactive | HEK293 MPD ctr 2 inactive | TRPC4 ctr mod 10.5% | TRPC4 ctr inh 2 inactive | TRPC6 block conf inactive
CN1c2cccc3cccc(c23)N(C)C1(C)C	none
CNCCCOc1cccc(Oc2ccccc2)c1	TRPC4 PAM 10, TRPC6 inh -5.11 | HEK293 TRPC6 ctr 100.0% | HEK293 MPD ctr 2 inactive | TRPC4 ctr mod 12.5% | TRPC4 ctr inh 2 35.0% | TRPC6 block conf 52.5% | TRPC6 act confirm inactive
CCOC(=O)c1cc2c(=O)n3ccccc3nc2n(C(C)C)c1=NC(=O)c1ccco1	none
COc1ccc(-c2cn[nH]c2-c2ccc(OC)cc2O)cc1	TRPC6 inh -5.2 | HEK293 TRPC6 ctr inactive | HEK293 MPD ctr 2 inactive | TRPC4 ctr mod -14% | TRPC4 ctr inh 2 48% | TRPC6 block conf inactive | TRPC6 act confirm inactive
CCN(CC)C(=O)N1CCn2c(nc3ccccc32)C1	TRPC6 inh -5.5 | HEK293 TRPC6 ctr inactive | HEK293 MPD ctr 2 inactive | TRPC4 ctr mod 12% | TRPC4 ctr inh 2 inactive | TRPC6 block conf inactive | TRPC6 act confirm inactive
